Results on five compounds are retold here after ChEMBL document CHEMBL1121968, “Phospholipid-nucleoside conjugates. 3. Syntheses and preliminary biological evaluation of 1-beta-D-arabinofuranosylcytosine 5'-monophosphate-L-1,2-dipalmitin and selected 1-beta-D-arabinofuranosylcytosine 5-diphosphate-L-1,2-diacylglycerols” (1982).

Molecules are shown by their SMILES.

Experiment [1] has as its system MPC-11. Kind of experiment: In vitro antiproliferative activity was measured in mouse myeloma MPC-11 cell line. It is filed as functional. As to conditions: read-out: ED50 (the source's name).
Experiment [2] has as its system MPC-11. Briefly: In vitro lethal dose was measured in mouse myeloma MPC-11 cell line. As to conditions: read-out: LD50 (the source's name). It counts as functional.
The test system of experiment [3] is Mus musculus. Kind of experiment: Percent increase in life span calculated as (T/C-1)X100 at a dose of 10 mg/kg/day *5. It counts as functional. A digest of the protocol:
(§1)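 C3D2F1/J mice (groups of six, av wt 25 g) were inoculated ip with 1×10^6 L1210 lymphoid leukemia cells. Dosing started 24 h after implantation and continued daily through day 5. Read-outs were median survival time of treated versus controls (T/C, 24 controls), %ILS = (T/C − 1)×100, 30-day survivors, and weight change on day 8.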

Experiment [4] deals with Mus musculus. Briefly: Percent increase in life span calculated as (T/C-1)X100 at a dose of 20 mg/kg/day X5. It is filed as functional. The method, boiled down: as §1
The subject of experiment [5] is Mus musculus. Kind of experiment: Percent increase in life span calculated as (T/C-1)X100 at a dose of 40 mg/kg/day X5. It counts as functional. The method, boiled down:
as §1

For experiment [6], the system named is Mus musculus. Kind of experiment: Change in weight of mouse on day 8 was measured in L1210 lymphoid leukemia inoculated mice after ip administration at dose of 10 mg/kg/day *5. It counts as functional. As to conditions: route intraperitoneal. A digest of the protocol: (§2)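 C3D2F1/J mice, groups of six, average weight 25 g, were inoculated ip with 1×10^6 L1210 lymphoid leukemia cells following NCI protocol. Dosing was ip, daily, starting 24 h after tumor implantation and continuing through day 5. Body-weight change in g/mouse was recorded on day 8. Pooled controls were 24 mice.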

Experiment [7] deals with Mus musculus. Briefly: Change in weight of mouse on day 8 was measured in L1210 lymphoid leukemia inoculated mice after ip administration at dose of 20 mg/kg/day X5. As to conditions: route intraperitoneal. It counts as functional. A digest of the protocol: as §2
Experiment [8] deals with Mus musculus. Kind of experiment: Change in weight of mouse on day 8 was measured in L1210 lymphoid leukemia inoculated mice after ip administration at dose of 40 mg/kg/day X5. It is filed as functional. As to conditions: route intraperitoneal. A digest of the protocol:
as §2

Experiment [9] has as its system Mus musculus. Briefly: Median survival time expressed as (T/C) was measured at dose of 10 mg/kg/day *5; 15.0/7.5. It counts as functional. The method, boiled down:
as §1

In experiment [10] the test system is Mus musculus. Kind of experiment: Median survival time expressed as (T/C) was measured at dose of 20 mg/kg/day X5; 18.0/7.5. It counts as functional. A digest of the protocol:
as §1

Experiment [11] has as its system Mus musculus. Kind of experiment: Median survival time expressed as (T/C) was measured at dose of 40 mg/kg/day X5; 20.0/7.5. It is filed as functional. The method, boiled down:
as §1

Experiment [12] is filed under the species Mus musculus. Briefly: Number of mice survived after 30 days. It is filed as functional. A digest of the protocol:
as §1

Experiment [13] is described as follows: In vitro antiproliferative activity was measured in mouse L1210 lymphoid leukemia cell line. As to conditions: read-out: ED50 (the source's name).
In experiment [14] the test system is Mus musculus. Briefly: Percent increase in life span calculated as (T/C-1)X100 at a dose of 60 mg/kg/day X5. It counts as functional. The method, boiled down: as §1
Experiment [15] deals with Mus musculus. Kind of experiment: Median survival time expressed as (T/C) was measured at dose of 60 mg/kg/day x5; 8.5/8.0. It counts as functional. The method, boiled down:
as §1

Experiment [16] relates to Mus musculus. Kind of experiment: Median survival time expressed as (T/C) was measured at dose of 10 mg/kg/day *5; 14.0/7.5. It is filed as functional. The method, boiled down: as §1
Experiment [17] has as its system Mus musculus. Briefly: Median survival time expressed as (T/C) was measured at dose of 40 mg/kg/day X5; 19.0/7.5. It counts as functional. A digest of the protocol:
as §1

Experiment [18] deals with Mus musculus. Briefly: Change in weight of mouse on day 8 was measured in L1210 lymphoid leukemia inoculated mice after ip administration at dose of 60 mg/kg/day X5. As to conditions: route intraperitoneal. It counts as functional. The method, boiled down: as §2
Experiment [19] deals with Mus musculus. Briefly: Change in weight of mouse on day 8 was measured in L1210 lymphoid leukemia inoculated mice after ip administration at dose of 50 mg/kg/day X5. It is filed as functional. As to conditions: route intraperitoneal. The method, boiled down:
as §2

The subject of experiment [20] is Mus musculus. Kind of experiment: Median survival time expressed as (T/C) was measured at dose of 50 mg/kg/day *5; 14.0/8.0.
In experiment [21] the test system is Mus musculus. Kind of experiment: Percent increase in life span calculated as (T/C-1)X100 at a dose of 25 mg/kg/day X5. It counts as functional. A digest of the protocol:
as §1

Experiment [22] concerns Mus musculus. Kind of experiment: Median survival time expressed as (T/C) was measured at dose of 40 mg/kg/day X5; 24.5/8.5. It is filed as functional. A digest of the protocol:
as §1

Experiment [23] concerns Mus musculus. Briefly: Change in weight of mouse on day 8 was measured in L1210 lymphoid leukemia inoculated mice after ip administration at dose of 25 mg/kg/day X5. It counts as functional. As to conditions: route intraperitoneal. The method, boiled down: as §2
The subject of experiment [24] is Mus musculus. Kind of experiment: Median survival time expressed as (T/C) was measured at dose of 25 mg/kg/day X5; 20.0/7.0.
In experiment [25] the test system is Mus musculus. Kind of experiment: Median survival time expressed as (T/C) was measured at dose of 10 mg/kg/day *5. It counts as functional. A digest of the protocol:
as §1

Experiment [26] deals with Mus musculus. Kind of experiment: Median survival time expressed as (T/C) was measured at dose of 20 mg/kg/day X5. It counts as functional. The method, boiled down:
as §1

Experiment [27] has as its system Mus musculus. Briefly: Median survival time expressed as (T/C) was measured at dose of 40 mg/kg/day X5. It is filed as functional. The method, boiled down:
as §1

As to `CCCCCCCCCCCCCCCCCC(=O)OC[C@H](COP(=O)(O)OP(=O)(O)OC[C@H]1O[C@@H](n2ccc(N)nc2=O)[C@@H](O)[C@@H]1O)OC(=O)CCCCCCCCCCCCCCCCC`, the EC50 was determined as 195 µM in the experiment on MPC-11 [1] and 20 µM in experiment [13]. The CC50 in the experiment on MPC-11 [2] worked out at 164 µM. For the same compound, the ILS – broadly, how much longer treated animals lived than controls – at 10 mg/kg/day in the experiment with Mus musculus [3] is 100%. For the same compound, in the experiment with Mus musculus [4], the ILS at 20 mg/kg/day is 140%. For the same compound, in the experiment with Mus musculus [5], the increase in life span (ILS) at 40 mg/kg/day was 167%. The results for the Weight change with Mus musculus [6], in the experiment on Mus musculus [7] and in the experiment with Mus musculus [8] were 1.2 g mouse-1, 1.1 g mouse-1 and -0.4 g mouse-1, respectively. The T/C in the experiment on Mus musculus [9] was determined as 15 days; with Mus musculus [10], 18 days; with Mus musculus [11] it was 20 days. Also, the Survivors in the experiment listed under Mus musculus [12] is recorded as 0.

Turning to `CCCCCCCCCCCCCC(=O)OC[C@H](COP(=O)(O)OP(=O)(O)OC[C@H]1O[C@@H](n2ccc(N)nc2=O)[C@@H](O)[C@@H]1O)OC(=O)CCCCCCCCCCCCC`, the EC50 turned out to be 15 µM in the experiment on MPC-11 [1] and 16 µM in experiment [13]. Further, the CC50 in the experiment with MPC-11 [2] stood at 15.2 µM. In addition, the ILS at 10 mg/kg/day with Mus musculus [3] was 87%. In addition, in the experiment with Mus musculus [4], the increase in lifespan (ILS) at 20 mg/kg/day was 140%. For the same compound, the ILS at 40 mg/kg/day with Mus musculus [5] is 153%. Besides, the ILS at 60 mg/kg/day in the experiment on Mus musculus [14] is 6%. The T/C came out at 8.5 days in the experiment on Mus musculus [15], 14 days with Mus musculus [16], 18 days with Mus musculus [10] and 19 days with Mus musculus [17]. In addition, the Weight change with Mus musculus [6] is reported as 1.8 g mouse-1; in the experiment on Mus musculus [7] it was 1.15 g mouse-1; with Mus musculus [8], 0.1 g mouse-1; with Mus musculus [18] it was -4.6 g mouse-1. The same compound came in with a Survivors in the experiment filed under Mus musculus [12] of 0.

`CCCCCCCCCCCCCCCC(=O)OC[C@H](COP(=O)(O)OC[C@H]1O[C@@H](n2ccc(N)nc2=O)[C@@H](O)[C@@H]1O)OC(=O)CCCCCCCCCCCCCCC` yielded a Weight change in the experiment on Mus musculus [19] of 1.7 g mouse-1. Besides, the Survivors in the experiment filed under Mus musculus [12] was 0. For the same compound, the T/C in the experiment with Mus musculus [20] is 14 days. The EC50 in [13] worked out at 13.4 µM.

`CCCCCCCCCCCCCCCC(=O)OC[C@H](COP(=O)(O)OP(=O)(O)OC[C@H]1O[C@@H](n2ccc(N)nc2=O)[C@@H](O)[C@@H]1O)OC(=O)CCCCCCCCCCCCCCC`: the figures for the EC50 (in the experiment on MPC-11 [1]; in experiment [13]) were 65 µM and 9.6 µM, respectively. For the same compound, the CC50 in the experiment with MPC-11 [2] was 68.5 µM. The ILS at 25 mg/kg/day in the experiment on Mus musculus [21] was 186%. Moreover, in the experiment on Mus musculus [5], the ILS at 40 mg/kg/day was 188%. Besides, the T/C in the experiment with Mus musculus [22] came out at 24.5 days; with Mus musculus [24], 20 days. Further, the Weight change with Mus musculus [23] is listed as 1.57 g mouse-1; in the experiment on Mus musculus [8], -1.8 g mouse-1. Further, in the experiment listed under Mus musculus [12], the Survivors is given as 1.

For `Nc1ccn([C@@H]2O[C@H](CO)[C@@H](O)[C@@H]2O)c(=O)n1` [CYTARABINE], the EC50 with MPC-11 [1] was found to be 0.99 µM; in experiment [13] it was 0.1 µM. In addition, in the experiment with MPC-11 [2], the CC50 was 1.91 µM. The ILS at 10 mg/kg/day in the experiment with Mus musculus [3] is 53%. The increase in life span (ILS) at 20 mg/kg/day in the experiment on Mus musculus [4] was 65%. The ILS at 40 mg/kg/day in the experiment with Mus musculus [5] is 65%. In addition, the Weight change in the experiment on Mus musculus [6] came to 0.8 g mouse-1; with Mus musculus [7] it was 0.5 g mouse-1; with Mus musculus [8], 0.6 g mouse-1. Also, the T/C was 13 days in the experiment with Mus musculus [25], 14 days in the experiment with Mus musculus [26] and 14 days in the experiment with Mus musculus [27]. Also, in the experiment listed under Mus musculus [12], the Survivors was determined as 0.
